Assay results reported in ChEMBL document CHEMBL4382197, “Discovery of QCA570 as an Exceptionally Potent and Efficacious Proteolysis Targeting Chimera (PROTAC) Degrader of the Bromodomain and Extra-Terminal (BET) Proteins Capable of Inducing Complete and Durable Tumor Regression” (J Med Chem, 2018).
The source made the active and inactive calls. The rule behind the calls is not given here.

Columns and labels:
MOLM-13 = test: Growth inhibition of human MOLM13 cells after 96 hrs by CCK8 assay; format: functional, cell-based; details: MOLM-13, 96 h
MV4-11 = test: Antitumor activity against human MV4-11 cells xenografted in SCID mouse assessed tumor regression at 1 mg/kg, iv administered 3 times per week for 2 weeks; format: functional, organism-based
How it was run: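 MV4;11 xenografts: 5×10^6 cells in 50% Matrigel injected subcutaneously on the dorsal side of SCID mice, one tumor per mouse. Mice randomized at ~100 mm3. Dosed intravenously three times a week for two weeks. Tumor volume = L × W2/2; body weight monitored.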

SMILES: Cc1nnc2n1Cc1sc(C#Cc3cnn(CCCC#Cc4cccc5c4CN(C4CCC(=O)NC4=O)C5=O)c3)c(Cc3ccccc3)c1OC2 (configuration not stated)
- IC50 (MOLM-13): 0.062 nM
- Activity (MV4-11): Active
